m5-HT2A agonist = mouse Htr2a agonists via beta-arrestin recruitment, primary screen, cell-based, luminescence; CHO-K1 mHTR2A beta-arrestin complementation; percent of 30 µM serotonin response; activation, % at 7.6 µM; 5-hydroxytryptamine receptor 2A (Mus musculus), P35363; 0.66% of 360,000 active;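 active = activation above a run cutoff, the mean activation of all tested compounds plus 3 SD, cut at about 14% in these data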
Target sequence (P35363 whole entry, looked up): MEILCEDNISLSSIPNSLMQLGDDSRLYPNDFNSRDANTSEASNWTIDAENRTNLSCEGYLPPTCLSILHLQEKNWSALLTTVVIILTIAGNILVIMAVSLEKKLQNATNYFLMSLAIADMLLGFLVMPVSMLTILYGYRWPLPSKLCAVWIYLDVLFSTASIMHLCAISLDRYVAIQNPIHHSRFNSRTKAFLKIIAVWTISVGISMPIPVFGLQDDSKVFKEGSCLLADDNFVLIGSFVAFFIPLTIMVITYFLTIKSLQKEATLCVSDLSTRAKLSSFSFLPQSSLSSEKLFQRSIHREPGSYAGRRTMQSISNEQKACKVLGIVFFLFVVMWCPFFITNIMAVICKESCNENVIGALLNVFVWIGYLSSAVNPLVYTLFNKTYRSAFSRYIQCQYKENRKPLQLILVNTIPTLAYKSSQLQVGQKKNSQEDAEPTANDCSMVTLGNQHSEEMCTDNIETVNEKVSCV
APJ antag = antagonists of human apelin receptor APJ, primary screen, CHO-K1 cells, beta-arrestin complementation, luminescence. P35414. inhibition, % at 20 µM. 0.32% of 330,000 active. AID 2521, 2010;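 active = inhibition above about 40% at 20 µM, limit read from the data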;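 note: cells challenged with 10 nM apelin-13 agonist together with compound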
APJ agonist = agonists of human apelin receptor APJ, primary screen, CHO-K1 cells, PathHunter beta-arrestin, luminescence; P35414; 0% DMSO wells, 100% apelin; activation, % at 20 µM; 0.11% of 330,000 active; AID 2520, 2010;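 active = activation more than six SD over the plate average, tested at 20 µM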
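Assay system: CHO-K1 APJ beta-arrestin complementation cell line / Compound: single test compound dose, 20 µM final, 1% DMSO / Times: overnight seeding, 90 min compound at 25 °C, 1 h detection / Technique: beta-gal luminescence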
CXCR6 block = CXCR6 receptor inhibitors, primary screen, cell-based, beta-arrestin, luminescence, CHO-K1 PathHunter, 1536-well | 0.36% of 360,000 active | AID 602244, 2012 | inhibition, % at 20 µM; in the data active = inhibition above about 34%, passing the limit was not always enough;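 note: antagonist mode with CXCL16 agonist at 10 nM final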
NTR1 ag = agonists of human NTR1, primary screen, imaging, U2OS cells, beta-arrestin-GFP, high content; Neurotensin receptor type 1 (Homo sapiens), P30989; 0.17% of 330,000 active; NTR1-U2OS beta-arrestin-GFP spot imaging, agonist mode; activation, % at 20 µM;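 active = activation at or above 40% of the spot to cytoplasm intensity ratio, with at least 20 cells analyzed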
CCR6 antagonist = CCR6 receptor antagonists, primary screen, cell-based, CHO-K1, luminescence, beta-arrestin, uHTS; 0.49% of 340,000 active; inhibition, % at 20 µM; AID 493098, 2011; CHO-K1 CCR6 PathHunter beta-arrestin, CCL20-stimulated;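 active = compounds whose inhibition of the agonist-driven luminescence signal at 20 µM reaches about 50%, limit read from the data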;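 note: cells stimulated with CCL20 at 14 nM final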
APJ antag conf = APJ antagonists blocking beta-arrestin recruitment, confirmation, cell-based, luminescence, single concentration, uHTS hits | 66% of 950 active | antagonist mode | shares compounds with APJ antag | AID 2766, 2010 | inhibition, % at 20 µM; in the data active = inhibition above about 50%
Numbers stand for hits; – = inactive; · = no result given. A selection: hits, their analogues and other compounds. The true share with any hit is near 1.5%.

SMILES | m5-HT2A agonist | APJ antag | APJ agonist | CXCR6 block | NTR1 ag | CCR6 antagonist | APJ antag conf
Cc1cc([N+](=O)[O-])ccc1NC(=S)NC(=O)Cc1ccccc1 | – | – | – | – | – | · | ·
CCCCCCCCCCCCCCCC(O)C(N)CO (centres undefined) | – | 41 | – | – | – | – | –
Cc1ccc(C(=O)COC(=O)c2ccncc2)cc1[N+](=O)[O-] | – | 46 | – | – | – | – | 70
Cc1nn(CCC(=O)NNC(=S)Nc2ccccc2)c(C)c1Br | – | 47 | – | – | – | – | 100
Cc1cc(C)c2nc3sc(C(=O)N4CCOCC4)c(N)c3cc2c1 | – | 43.6 | – | – | – | – | –
COc1ccc(-c2ccc3oc(-c4ccsc4)cc(=O)c3c2)cn1 | – | – | – | – | – | – | ·
COCCN(C(=S)Nc1cccc(C)c1)C(C)c1cccnc1 (centres undefined) | – | – | – | – | – | – | ·
COc1cc(/C=C2/C(=O)N(c3cccc(Br)c3)N=C2C)cc(OC)c1O | – | 53.7 | – | 58.7 | – | 71.6 | 82.2
COc1cccc(OCc2cc(C(=O)NC(C)c3cnn(C)c3C)no2)c1 (centres undefined) | – | – | – | – | – | – | ·
CCOc1ccc(NC(=O)CCN2CCN(c3ccccc3OC)CC2)cc1 | – | – | – | – | – | – | ·
Nc1nc(-c2ccc(Cl)cc2)c(N=Nc2ccc(S(=O)(=O)N3CCOCC3)cc2)s1 | – | 48.8 | – | 51.4 | – | 71.3 | 89.0
CCOC(=O)CSc1nnc(CNC(=O)c2ccc([N+](=O)[O-])cc2)n1C | – | – | – | – | – | – | ·
O=C(Nc1cccc(C(=O)O)c1)/C(=C\c1ccc2c(c1)OCO2)NC(=O)c1ccccc1Br | – | · | · | – | · | · | ·
c1ccc(COc2cccc(CN3CCCCC3)c2)cc1 | – | – | – | – | – | – | ·
O=C(CCc1ccccc1)OCC(=O)c1cccc([N+](=O)[O-])c1 | – | 65.5 | – | – | – | – | 64.1
CCN(CC)S(=O)(=O)c1cc(OC)ccc1N=Nc1ccc(O)c2ncccc12 | – | 43.1 | – | – | – | 54.9 | –
O=C(NN1C(=O)/C(=C\c2ccc(O)c([N+](=O)[O-])c2)SC1=S)c1ccccc1Cl | – | 55.0 | – | – | – | 60.1 | 101.9
Cc1cc(C)c2c(=O)n(CC(=O)N3CCC(Cc4ccccc4)CC3)sc2n1 | · | – | – | · | – | · | ·
Oc1ccc(N=Nc2c(O)ccc3ccccc23)cc1 | – | 50 | – | – | – | 54 | 71
Oc1ccc(N=Nc2ccc3c(c2)OCCO3)c2ncccc12 | – | 52.8 | – | – | – | 54.0 | 89.4
O=C(CN1c2ccccc2Sc2ccccc21)NNC(=S)Nc1ccc(Cl)cc1 | – | 51.3 | – | – | – | – | 70.0
COc1cc(/C=C2\SC(=S)N(NC(=O)c3cccnc3)C2=O)ccc1O | – | 42.1 | – | – | – | – | 95.3
CCc1noc(C)c1C(=O)OCC(=O)N(C)c1c(N)n(Cc2ccccc2)c(=O)[nH]c1=O | – | – | – | – | – | – | ·
O=C(CN1C(=O)C2C3C=CC(C3)C2C1=O)OCC(=O)c1ccc([N+](=O)[O-])cc1 (centres undefined) | – | – | – | – | – | – | ·
Oc1cccc2ccc(/C=C/c3ccccc3Cl)nc12 | – | 46.4 | – | – | – | – | 81.7
Cc1ccc(C)c(N=Nc2ccc(O)c3ncccc23)c1 | – | 44.9 | – | – | – | 62.9 | 74.1
O=C(NNc1ccccc1)c1ccccc1 | – | · | · | – | · | – | ·
COCC(=O)N1CCC(Oc2cccc(C(=O)NCc3ccccn3)c2)CC1 | – | 42.8 | – | – | – | – | –
CC(C)C[C@@H]1COc2cc(N3CC[C@H](O)C3)ccc2S(=O)(=O)N1 | – | · | · | – | · | · | ·
